Among the data in ChEMBL document CHEMBL6083224, “A novel aurone RNA CAG binder inhibits the huntingtin RNA-protein interaction” (RSC Med Chem, 2024) are K and Activity values, retold here.

Active and inactive are the calls of the source. No cut-off for these calls is given here.

Holding throughout (assay type): nucleic-acid assay
The subject of test [1] is CAG repeat expansion. Description: Binding affinity to CAG (5-GCAGCAGCUUCGGCAGCAGC-3) repeat RNA (unknown origin) assessed as binding constant. The method in brief: (§1)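 The compound was titrated with RNA, and electronic absorption spectra were recorded on a two-beam UV-vis spectrophotometer. Binding constants were calculated from the spectrophotometric titration data.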

Test [2] has as its system Rev responsive element (RRE) RNA. Description: Binding affinity to HIV-1 RRE-IIB (5-GGUCUGGGCGCAGCGCAAGCUGACGGUACAGGCC-3) RNA assessed as change in fluorescence intensity. Conditions: Human immunodeficiency virus 1.
The test system of test [3] is CAG repeat expansion. Description: Binding affinity to HTT exon 1 (CAG)51 repeat RNA (unknown origin) assessed as reduction in human MID1 binding to HTT exon 1 (CAG)51 repeat RNA at 100 uM by Western blot analysis. The method in brief: (§2)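 Biotinylated RNA was folded in 10 mM Tris pH 7, 100 mM KCl, 10 mM MgCl₂ (72 °C for 10 min, then cooled to room temperature). 80 pmol of RNA was loaded onto streptavidin-agarose beads in buffer D for 30 min at room temperature. HEK293T protein extract was bound overnight at 4 °C. After washes, bound proteins were eluted at 95 °C for 10 min, and MID1 was detected by anti-MID1 western blot.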

In a further test the test system is r(CUG) repeat expansion. The test is described as follows: Binding affinity to CUG (5-GGUCGCUGCUGCACGAAAGUGCUGCUGCGACC-3) RNA (unknown origin) assessed as change in fluorescence intensity.
The next test has as its system TAR RNA. Description: Binding affinity to HIV-1 TAR (5-GGCAGAUCUGAGCCUGGGAGCUCUCUGCC-3) RNA assessed as change in fluorescence intensity. Conditions: Human immunodeficiency virus 1.
Test [4] concerns CAG repeat expansion. The test is described as follows: Binding affinity to CAG (5-GCAGCAGCUUCGGCAGCAGC-3) repeat RNA (unknown origin) assessed as hypochromic red shift by spectrophotometric analysis. In short, it runs like this: as §1
For test [5], the system named is CAG repeat expansion. Description: Binding affinity to HTT exon 1 (CAG)51 repeat RNA (unknown origin) assessed as reduction in human MID1 binding to HTT exon 1 (CAG)51 repeat RNA by Western blot analysis. Conditions: dose 1-100 µM. In short, it runs like this:
as §2
A general note: In western blotting, separated proteins are transferred to a membrane and probed.

Test [6] has as its system CAG repeat expansion. Description: Binding affinity to CAG (5-GCAGCAGCUUCGGCAGCAGC-3) repeat RNA (unknown origin) by spectrophotometric analysis. In short, it runs like this: as §1

For the molecule `CN(C)CCOc1ccc(/C=C2\Oc3cc(OCCN(C)C)ccc3C2=O)cc1`, the K with CAG repeat expansion [1] was 1.4 10^5/M. The Activity result is “No effect” in test [2], “No effect” in the test with r(CUG) repeat expansion, “No effect” in the test on TAR RNA and “Dose-dependent-effect” in the test with CAG repeat expansion [5]. Further, the outcome in the test on CAG repeat expansion [3] and with CAG repeat expansion [4] was Active.
As to `O=C1/C(=C/c2c3ccccc3cc3ccccc23)Oc2ccccc21`, the outcome (in test [2]; with TAR RNA) was Active. The result in the test with CAG repeat expansion [6], with CAG repeat expansion [3] and with r(CUG) repeat expansion was inactive.
